Results published in ChEMBL document CHEMBL3763045, “Design, Synthesis, and Pharmacological Evaluation of Novel N-Acylhydrazone Derivatives as Potent Histone Deacetylase 6/8 Dual Inhibitors” (J Med Chem, 2016).
pIC50: −log10 of the molar value. ≈ marks a conversion by molar mass, not a printed value. Calls of active or inactive are those of the source. The rule behind the calls is not given here.

Experiments:
[1] = biological target: Histone deacetylase (Rattus norvegicus) (UniProt Q6P6W3+Q99P99+Q99P96+Q4QQW4+Q99P97+Q5RJZ2+B1WBY8); experiment: Inhibition of HDAC in rat liver at 1 uM by fluorimetry
In short: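 Rat liver HDAC preparation, non-selective enzyme assay, test compounds at 1 µM; % inhibition is the mean of two experiments.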

[2] = Aqueous solubility of the compound in buffer at pH 7.4 after 24 hrs by spectrophotometric method; assay type: physicochemical
In short: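 Water solubility in pH 7.4 buffer, measured spectrophotometrically by the method of Schneider and coworkers.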

[3] = biological target: Histone deacetylase 1 (Homo sapiens, UniProt Q13547); experiment: Inhibition of recombinant human HDAC1 by fluorimetry
Chain of Histone deacetylase 1 (Q13547 whole entry): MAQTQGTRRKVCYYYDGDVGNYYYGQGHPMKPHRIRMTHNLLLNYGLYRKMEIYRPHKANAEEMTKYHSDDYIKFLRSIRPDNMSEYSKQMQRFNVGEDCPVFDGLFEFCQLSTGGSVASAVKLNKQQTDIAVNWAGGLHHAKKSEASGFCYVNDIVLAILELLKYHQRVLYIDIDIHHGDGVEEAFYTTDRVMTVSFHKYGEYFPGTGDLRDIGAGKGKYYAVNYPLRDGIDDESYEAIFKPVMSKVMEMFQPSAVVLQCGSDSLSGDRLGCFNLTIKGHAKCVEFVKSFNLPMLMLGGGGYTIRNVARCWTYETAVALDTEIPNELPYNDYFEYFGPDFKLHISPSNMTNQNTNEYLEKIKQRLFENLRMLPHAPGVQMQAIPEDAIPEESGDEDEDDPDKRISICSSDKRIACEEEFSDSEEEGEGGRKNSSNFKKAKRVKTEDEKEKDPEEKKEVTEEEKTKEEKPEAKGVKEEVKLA

[4] = tested on: HepG2; experiment: Effect on cell cycle distribution in human HepG2 cells assessed as decrease in S phase at 5 to 10 uM after 24 to 48 hrs by propidium iodide staining-based flow cytometry; assay type: functional
In short: (§1)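 Cell cycle of HepG2 cells by flow cytometry after 5 or 10 µM for 24 and 48 h, giving SubG1, G0/G1, S and G2/M fractions. ANOVA with Tukey's post-test against control.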

[5] = tested on: HepG2; experiment: Effect on cell cycle distribution in human HepG2 cells assessed as decrease in G0/G1 phase at 5 to 10 uM after 24 to 48 hrs by propidium iodide staining-based flow cytometry; assay type: functional; in short: as §1
[6] = Chemical stability of the compound in acidic buffer assessed as compound hydrolysis at pH 2 measured for 240 mins by HPLC-PDA analysis; assay type: physicochemical; conditions: pH 2, 4 h
In short: (§2)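 Compounds stirred in pH 7.4 or pH 2 buffer at 37 °C for 240 min; percentage of compound recovered followed over time (30 min and 4 h points). Triplicate runs, values averaged.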

[7] = tested on: HepG2; experiment: Antiproliferative activity against human HepG2 cells assessed as reduction in cell viability after 48 hrs by MTS assay; assay type: functional, cell-based; conditions: HepG2, 48 h
[8] = Chemical stability of compound in phosphate dibasic buffer assessed as compound degradation at pH 7.4 by HPLC-PDA analysis; assay type: physicochemical; conditions: read-out: Drug degradation; in short: as §2
[9] = biological target: Histone deacetylase 2 (Homo sapiens, UniProt Q92769); experiment: Inhibition of recombinant human HDAC2 by fluorimetry
Chain of Histone deacetylase 2 (Q92769 whole entry): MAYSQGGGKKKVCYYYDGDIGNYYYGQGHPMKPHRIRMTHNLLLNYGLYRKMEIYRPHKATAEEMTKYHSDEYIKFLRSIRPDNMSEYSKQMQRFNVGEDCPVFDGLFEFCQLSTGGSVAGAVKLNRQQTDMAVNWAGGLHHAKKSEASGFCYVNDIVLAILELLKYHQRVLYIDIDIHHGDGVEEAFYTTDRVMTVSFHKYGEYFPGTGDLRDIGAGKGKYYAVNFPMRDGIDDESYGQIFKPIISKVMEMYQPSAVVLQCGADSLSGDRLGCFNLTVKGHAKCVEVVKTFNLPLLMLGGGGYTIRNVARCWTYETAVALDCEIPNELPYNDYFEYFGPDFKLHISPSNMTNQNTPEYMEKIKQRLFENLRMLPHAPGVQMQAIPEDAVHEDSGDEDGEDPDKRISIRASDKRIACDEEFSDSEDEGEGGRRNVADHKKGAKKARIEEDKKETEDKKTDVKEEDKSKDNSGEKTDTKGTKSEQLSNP

[10] = biological target: T1, Protein deacetylase HDAC6 (Homo sapiens, UniProt Q9UBN7); experiment: Inhibition of recombinant human HDAC6 by fluorimetry
T1 sequence (Q9UBN7 whole entry): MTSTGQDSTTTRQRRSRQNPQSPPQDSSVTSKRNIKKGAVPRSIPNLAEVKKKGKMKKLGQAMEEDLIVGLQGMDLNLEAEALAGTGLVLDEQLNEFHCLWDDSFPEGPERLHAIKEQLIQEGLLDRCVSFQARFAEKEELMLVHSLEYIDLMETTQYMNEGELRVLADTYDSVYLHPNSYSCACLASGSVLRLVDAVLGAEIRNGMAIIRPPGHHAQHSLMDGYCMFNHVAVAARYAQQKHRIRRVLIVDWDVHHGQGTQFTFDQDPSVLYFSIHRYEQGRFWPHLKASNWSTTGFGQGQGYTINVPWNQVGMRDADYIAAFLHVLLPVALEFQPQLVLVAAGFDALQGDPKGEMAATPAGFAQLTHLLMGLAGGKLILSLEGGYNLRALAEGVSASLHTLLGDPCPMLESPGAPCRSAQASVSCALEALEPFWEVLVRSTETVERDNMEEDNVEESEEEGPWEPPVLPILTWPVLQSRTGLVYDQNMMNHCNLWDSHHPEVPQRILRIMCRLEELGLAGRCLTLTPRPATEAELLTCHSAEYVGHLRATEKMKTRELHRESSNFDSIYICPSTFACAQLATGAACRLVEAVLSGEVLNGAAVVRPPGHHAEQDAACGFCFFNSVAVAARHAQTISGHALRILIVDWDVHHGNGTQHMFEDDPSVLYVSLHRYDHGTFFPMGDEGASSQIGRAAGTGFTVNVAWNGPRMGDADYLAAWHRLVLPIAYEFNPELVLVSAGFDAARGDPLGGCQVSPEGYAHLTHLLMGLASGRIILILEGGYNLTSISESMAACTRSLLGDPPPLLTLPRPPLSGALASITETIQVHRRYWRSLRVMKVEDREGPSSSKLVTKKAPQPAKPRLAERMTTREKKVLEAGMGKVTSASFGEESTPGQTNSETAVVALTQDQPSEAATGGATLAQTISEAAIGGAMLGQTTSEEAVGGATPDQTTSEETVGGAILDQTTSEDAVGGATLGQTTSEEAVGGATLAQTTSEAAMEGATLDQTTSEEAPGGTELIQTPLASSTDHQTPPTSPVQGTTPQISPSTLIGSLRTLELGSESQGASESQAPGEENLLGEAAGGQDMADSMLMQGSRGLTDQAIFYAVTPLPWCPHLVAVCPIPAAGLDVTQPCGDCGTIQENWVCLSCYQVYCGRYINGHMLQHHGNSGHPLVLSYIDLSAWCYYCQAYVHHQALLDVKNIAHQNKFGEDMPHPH

[11] = Antiproliferative activity against human HT144 cells assessed as reduction in cell viability after 48 hrs by MTS assay; assay type: functional, cell-based; conditions: HT-144, 48 h
[12] = tested on: HepG2; experiment: Antiproliferative activity against human HepG2 cells assessed as reduction in cell viability at 40 uM after 48 hrs by MTS assay; assay type: functional, cell-based
[13] = Chemical stability of the compound in acidic buffer assessed as compound recovery at pH 2 after 30 mins by HPLC-PDA analysis; assay type: physicochemical; in short: as §2
[14] = Chemical stability of the compound in acidic buffer assessed as compound recovery at pH 2 after 4 hrs by HPLC-PDA analysis; assay type: physicochemical; conditions: buffer, pH 2, 4 h; in short: as §2
[15] = tested on: HepG2; experiment: Induction of apoptosis in human HepG2 cells at 5 to 10 uM after 24 hrs by TUNEL assay; assay type: functional, cell-based
In short: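 HepG2 cells treated 24 h (5 and 10 µM for TUNEL, 5 µM for caspase 3/7). Apoptosis scored by flow cytometry as TUNEL-positive frequency and as cells with activated caspase 3/7. Doxorubicin positive control; ANOVA with Tukey's post-test.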

[16] = tested on: HT-144; experiment: Antiproliferative activity against human HT144 cells assessed as reduction in cell viability at 40 uM after 48 hrs by MTS assay; assay type: functional, cell-based
[17] = biological target: T2, Histone deacetylase 8 (Homo sapiens, UniProt Q9BY41); experiment: Inhibition of recombinant human HDAC8 by fluorimetry
T2 sequence (Q9BY41 whole entry): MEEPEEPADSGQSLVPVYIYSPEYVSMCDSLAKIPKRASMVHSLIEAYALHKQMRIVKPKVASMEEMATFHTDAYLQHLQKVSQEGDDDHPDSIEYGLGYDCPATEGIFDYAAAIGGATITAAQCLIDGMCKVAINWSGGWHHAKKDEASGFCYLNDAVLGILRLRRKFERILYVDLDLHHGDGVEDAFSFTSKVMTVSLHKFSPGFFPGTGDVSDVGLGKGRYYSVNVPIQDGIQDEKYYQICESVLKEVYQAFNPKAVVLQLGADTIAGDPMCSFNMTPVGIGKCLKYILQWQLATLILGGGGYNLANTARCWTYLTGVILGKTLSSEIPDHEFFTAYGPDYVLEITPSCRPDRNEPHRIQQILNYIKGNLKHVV

[18] = tested on: HepG2; experiment: Effect on cell cycle distribution in human HepG2 cells assessed as accumulation at SubG1 phase at 5 to 10 uM after 24 to 48 hrs by propidium iodide staining-based flow cytometry; assay type: functional; in short: as §1
[19] = tested on: MCF7; experiment: Antiproliferative activity against human MCF7 cells assessed as reduction in cell viability at 40 uM after 48 hrs by MTS assay; assay type: functional, cell-based
In short: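 MCF-7 cells exposed at 40 µM for 48 h, viability by MTS; ANOVA with Tukey's post-test against control.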

[20] = biological target: Histone deacetylase; experiment: Inhibition of HDAC in rat liver by fluorimetry
In short: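 Rat liver HDAC IC50 from a six-point enzyme assay, three-fold serial dilution starting at 3 µM or 1 µM depending on compound; mean of two experiments ± SD.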

| solubility at 24 h [2] [µM] | pIC50 [3] | pIC50 [9] | pIC50 [10] | pIC50 [17] | Compound | Activity [12] | Activity [16] | Activity [19] | further results |
| --- | --- | --- | --- | --- | --- | --- | --- | --- | --- |
| > 67 | – | – | – | – | CN(/N=C/c1ccc(C(=O)O)cc1)C(=O)c1ccc(N(C)C)cc1 | – | – | – | inhibition [1]: -8.7% |
| > 70 | – | – | – | – | CN(C)c1ccc(C(=O)N/N=C/c2cccc(C(=O)O)c2)cc1 | – | – | – | – |
| 6.2 (≈ 2.11 µg/mL) | < 5.52 | < 5.52 | 7.25 | 6.96 | C/C(=N\NC(=O)c1ccc(N(C)C)cc1)c1ccc(C(=O)NO)cc1 | Active | Active | Active | Activity [4]: Active; Activity [5]: Active; Stability [6]: Unstable; pIC50 [7]: 4.94; degraded [8]: > 15%; pIC50 [11]: 4.70; remaining at 0.5 h ([13]; acidic buffer, pH 2, read-out: Drug recovery): 6%; Stability [14]: Unstable; Activity [15]: Active; Activity [18]: Active |
| > 67 | < 5.00 | < 5.00 | 6.41 | 5.66 | CN(C)c1ccc(C(=O)N/N=C/c2cccc(C(=O)NO)c2)cc1 | Active | Active | Active | inhibition [1]: 66%; IC50 [20]: 1.2 µM |
| 8.2 (≈ 2.78 µg/mL) | – | – | – | – | COC(=O)c1cccc(/C=N/N(C)C(=O)c2ccc(N(C)C)cc2)c1 | – | – | – | – |
| 1.7 (≈ 0.553 µg/mL) | – | – | – | – | COC(=O)c1ccc(/C=N/NC(=O)c2ccc(N(C)C)cc2)cc1 | – | – | – | – |
| 122 (≈ 43.2 µg/mL) | < 5.52 | < 5.52 | 7.01 | 7.27 | C/C(=N\N(C)C(=O)c1ccc(N(C)C)cc1)c1ccc(C(=O)NO)cc1 | Active | Active | Active | Stability [6]: Unstable; pIC50 [7]: 4.52; degraded [8]: > 15%; pIC50 [11]: 4.29; Stability ([13]; buffer, pH 2, 0.5 h): Unstable |
